This assay deals with Integrase (Human immunodeficiency virus 1, UniProt Q7ZJM1). Briefly: Log of inhibitory concentration against human immunodeficiency virus type 1 integrase. The gist of the method: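 Strand transfer ELISA using recombinant His-tagged HIV-1 integrase expressed in E. coli BL21(DE3). 20 nM biotinylated processed viral DNA substrate is preincubated with 300 nM integrase for 5 min at 37 °C. Serial compound dilutions and 50 nM target DNA are then added in 20 mM Hepes pH 7.5, 25 mM NaCl, 5 mM MnCl2, 2 mM DTT, 50 µg/mL BSA and incubated 2 h at 37 °C. Products are captured on streptavidin plates, detected with anti-FITC peroxidase antibody and read by chemiluminescence.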
Sequence of Integrase (Q7ZJM1 whole entry): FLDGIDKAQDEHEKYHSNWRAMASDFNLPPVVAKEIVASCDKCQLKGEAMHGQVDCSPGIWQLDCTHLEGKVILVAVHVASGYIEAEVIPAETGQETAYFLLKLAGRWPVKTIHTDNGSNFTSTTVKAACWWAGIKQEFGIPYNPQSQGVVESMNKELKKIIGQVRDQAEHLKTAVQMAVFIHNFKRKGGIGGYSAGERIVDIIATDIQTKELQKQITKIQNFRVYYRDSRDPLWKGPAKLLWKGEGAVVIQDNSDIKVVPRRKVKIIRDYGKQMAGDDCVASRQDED
Take `O=c1c2[nH]cc[nH]c2c(=O)c2c(=O)n(Cc3cccc(F)c3)c(=O)c12`: the IC50 (commonly the concentration needed to halve the response being measured) was 562 nM.
For the compound `COc1ccc(Cn2c(=O)c3c(=O)c4[nH]cc[nH]c4c(=O)c3c2=O)cc1`, the half-maximal inhibitory concentration (IC50) was determined as 562 nM.
As for `O=c1c2[nH]cc[nH]c2c(=O)c2c(=O)n(CCc3ccc4c(c3)OCO4)c(=O)c12`, the figure is 1410 nM; as for `O=c1c2[nH]cc[nH]c2c(=O)c2c(=O)n(Cc3ccc(OC(F)(F)F)cc3)c(=O)c12`, 2040 nM.
On to `O=c1c2[nH]cc[nH]c2c(=O)c2c(=O)n(CCc3ccccc3)c(=O)c12`, for which inhibition was half-maximal at 2040 nM (IC50).
Regarding `O=c1c2[nH]cc[nH]c2c(=O)c2c(=O)n(Cc3ccc(Cl)cc3)c(=O)c12`, inhibition was half-maximal at 417 nM (IC50).
In turn, `COc1cccc(Cn2c(=O)c3c(=O)c4[nH]cc[nH]c4c(=O)c3c2=O)c1OC` returned an IC50 of 427 nM.
In the case of `O=c1c2[nH]cc[nH]c2c(=O)c2c(=O)n(Cc3ccc(F)cc3)c(=O)c12` it was 417 nM; in that of `COc1ccc(Cn2c(=O)c3c(=O)c4[nH]cc[nH]c4c(=O)c3c2=O)c(OC)c1`, 427 nM; in that of `O=c1c2[nH]cc[nH]c2c(=O)c2c(=O)n(Cc3cccc(C(F)(F)F)c3)c(=O)c12`, 427 nM.
Turning to `O=c1c2[nH]cc[nH]c2c(=O)c2c(=O)n(Cc3ccc4c(c3)OCO4)c(=O)c12`, inhibition was half-maximal at 562 nM (IC50).

Values taken from BindingDB's records for doi:10.1021/jm049559q (Tibotec, 2005).
